Test results as given in ChEMBL document CHEMBL1122793, “Synthesis, characterization, and properties of a group of platinum (IV) complexes” (J Med Chem, 1984).

Assays:
Format in all cases: functional, cell-based
Settings in all cases: Mus musculus
L1210 [1] = experiment: Compound was evaluated for antitumor activity against 10e 6 L1210 cells implanted intraperitoneally into mice after treatment on day 1(reference 9)
Summary of the method: (§1)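 Mice received 10⁶ L1210 ascites cells ip and were treated ip on day 1 only. Treatment groups had six mice. The optimal dose was recorded in mg/kg, and activity was recorded as the maximum percent T/C, as defined in ref 9.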

L1210 [2] = experiment: Compound was evaluated for antitumor activity against 10e 6 L1210 cells implanted intraperitoneally into mice after treatment on day 1(maximum percentage toxicity); summary of the method: as §1
L1210 [3] = experiment: Compound was evaluated for antitumor activity against 10e 6 L1210 cells implanted intraperitoneally into mice after treatment on days 1-5 (maximum percentage toxicity)
Summary of the method: (§2)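 Mice were implanted ip with 10⁶ L1210 ascites cells and treated ip on days 1-5, with the dose given in mg/kg per injection. Groups had six mice each. The read-out was the optimal dose and the maximum percent T/C, as defined in ref 9.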

L1210 [4] = experiment: Compound was evaluated for antitumor activity against 10e 6 L1210 cells implanted intraperitoneally into mice after treatment on days 1-5; summary of the method: as §2
L1210 [5] = experiment: Compound was evaluated for antitumor activity against 10e 6 L1210 cells implanted intraperitoneally into mice after treatment on day 1(maximum percentage toxicity)(reference 9); summary of the method: as §1
L1210 [6] = experiment: Compound was evaluated for antitumor activity against 10e 6 L1210 cells implanted intraperitoneally into mice after treatment on days 1-9 (maximum percentage toxicity)
L1210 [7] = experiment: Compound was evaluated for antitumor activity against 10e 6 L1210 cells implanted intraperitoneally into mice after treatment on day 1; summary of the method: as §1
L1210 [8] = experiment: Compound was evaluated for antitumor activity against 10e 6 L1210 cells implanted intraperitoneally into mice after treatment on days 1-9

Dichloro-diammonium-platinum
Optimal dose (L1210 [1]): 120 mg/kg
T/C (L1210 [2]): 150%
T/C (L1210 [3]): 157%
Optimal dose (L1210 [4]): 12 mg/kg
T/C (L1210 [5]): 164%
T/C (L1210 [6]): 193%
Optimal dose (L1210 [7]): 48 mg/kg
Optimal dose (L1210 [8]): 20 mg/kg

Tetrachloro-diammonium platinum
T/C (L1210 [2]): 121%
T/C (L1210 [3]): 114%
Optimal dose (L1210 [4]): 4 mg/kg
Optimal dose (L1210 [7]): 32 mg/kg

Dichloro-dibromo-diammonium platinum
T/C (L1210 [2]): 136%
T/C (L1210 [3]): 129%
Optimal dose (L1210 [4]): 0.75 mg/kg
Optimal dose (L1210 [7]): 12 mg/kg
